# Most compounds without a hit are left out; they make up all but 2.1% or so of the library.
# GRK2 aptamer HTS: blocks RNA aptamer binding to human GRK2; bead flow cytometry, FAM-aptamer displacement from GRK2; inhibition of aptamer binding, % at 10 µM; 330,000 tested, 0.59% active; P25098;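 active = inhibition of aptamer binding above 40%, roughly 3 SD of noise, on plates passing a quality check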;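 note: median bead fluorescence of bound FAM aptamer so fluorescent compounds give negative values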
# Target sequence (P25098 whole entry, looked up): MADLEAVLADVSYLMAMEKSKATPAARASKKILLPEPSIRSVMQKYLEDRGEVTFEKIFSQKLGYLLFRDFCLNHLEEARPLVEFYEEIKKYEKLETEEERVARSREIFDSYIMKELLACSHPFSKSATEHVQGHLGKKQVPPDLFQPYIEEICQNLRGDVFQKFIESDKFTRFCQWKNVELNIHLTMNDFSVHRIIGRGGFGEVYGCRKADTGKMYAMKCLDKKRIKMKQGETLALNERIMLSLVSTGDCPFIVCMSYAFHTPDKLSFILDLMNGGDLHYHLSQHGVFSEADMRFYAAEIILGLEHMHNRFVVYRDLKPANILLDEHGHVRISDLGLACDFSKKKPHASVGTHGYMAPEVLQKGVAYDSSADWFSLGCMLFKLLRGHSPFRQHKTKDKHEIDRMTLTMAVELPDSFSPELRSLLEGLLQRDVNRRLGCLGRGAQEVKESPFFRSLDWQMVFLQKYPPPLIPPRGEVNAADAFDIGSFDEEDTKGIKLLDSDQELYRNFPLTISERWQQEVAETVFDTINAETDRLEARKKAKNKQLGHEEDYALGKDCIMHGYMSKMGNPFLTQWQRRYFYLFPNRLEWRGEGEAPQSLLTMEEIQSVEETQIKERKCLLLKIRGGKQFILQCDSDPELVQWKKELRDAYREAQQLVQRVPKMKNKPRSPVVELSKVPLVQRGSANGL
# Scp-1 inhibitor: blocks human Scp-1 phosphatase activity; Recombinant Scp1, phosphopeptide, malachite green phosphate absorbance; Q9GZU7; 340,000 tested, 0.88% active; inhibition, % at 20 µM;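 active = inhibition above about 50% at 20 µM, limit read from the data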;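 note: plate controls were DMSO wells with enzyme for no effect and wells lacking enzyme for full effect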
#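 Assay system: SCP-1 catalytic fragment, aa 76-261 | Buffer or medium: Tris acetate buffer pH 5.5 with MgCl2 and Tween-20 | Compound: One concentration, 20 µM, with 1.0% DMSO | Also added: Phospho 17-mer peptide substrate | Signal: Absorbance at 630 nm | Incubation: 45 min enzyme reaction at room temperature | Measure: % inhibition of SCP-1 phosphate liberation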
# DNMT1 inh: DNMT1 (human) enzyme inhibition; DNMT1 molecular beacon, Hinp1I cleavage, fluorescence; 360,000 tested, 0.83% active; inhibition (reported as % activation of signal), % at 10 µM; P26358; in the data active = inhibition above about 50%
# STEP inh: STEP (human) phosphatase inhibition; P54829; recombinant STEP, OMFP fluorogenic substrate, fluorescence; inhibition, % at 20 µM; 360,000 tested, 0.25% active; AID 588621;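 active = inhibition at 20 µM, scaled per plate between control wells, above about 37%, limit read from the data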;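 note: 0% = DMSO with enzyme and substrate and 100% = substrate only without enzyme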
#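 System: STEP phosphatase, cell-free reaction; Buffer or medium: Bis-Tris pH 6.0 buffer with DTT, detergent; Incubation: 20 min at room temperature, dark; Measured by: fluorescence, 480/540 nm.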
# SUMO1 PPI mod: alters human SUMO1 binding to SIM partners. SUMO1 binding to a labelled peptide, TR-FRET, 1 h. inhibition, % at 20 µM. AID 602429. P63165. 360,000 tested, 0.33% active; in the data active = inhibition above about 37%
# LMPTP inh: blocks human LMPTP phosphatase; recombinant LMPTP-A, OMFP fluorogenic substrate, fluorescence intensity; inhibition, % at 20 µM; 360,000 tested, 0.22% active;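 active = compounds that cut the enzyme signal by at least half of the control window in the single-dose screen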;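 note: plate controls were DMSO wells with enzyme plus substrate for no effect and substrate without enzyme for full effect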
#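 Assay system: LMPTP-A enzyme. Input: 0.625 nM LMPTP-A final. Probe or stimulus: 400 µM OMFP. Compound dosing: single 20 µM dose. Schedule: 50 min dark incubation at room temperature. Detection: fluorescence intensity of OMFP turnover product. Read-out: percent inhibition versus substrate-only and uninhibited controls. Benchmarks: no-enzyme low control, uninhibited high control.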
# GRK2 inh confirm: human GRK2 inhibition confirmation, cherry pick 1 | aptamer displacement, % at 10 µM | AID 504451 | bead-bound GRK2, FAM-aptamer displacement, flow cytometry | 2,000 tested, 4% active | shares compounds with GRK2 aptamer HTS;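 active = aptamer displacement above 40%, near three times the noise of non-fluorescent compounds, on plates passing quality checks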;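 note: negative values mostly reflect intrinsic compound fluorescence rather than true enhancement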
# FAM quench CP1: quenches fluorescent RNA aptamer, GRK2 hit artifact; shares compounds with GRK2 aptamer HTS; Carboxyfluorescein RNA aptamer on beads, flow cytometry quenching; stronger effect = lower value; fluorescence response (% of DMSO), % at 10 µM; 2,000 tested, under 10 active; AID 504580;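 active = compounds that quench the bead-bound fluorescent RNA probe, cutting fluorescence to under half of the solvent control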;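 note: counterscreen run without GRK2 so only probe quenching by compound is measured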
# GRK2 confirm 2: human GRK2 inhibition confirmation, cherry pick 2 | shares compounds with GRK2 aptamer HTS | bead-bound GRK2, FAM-aptamer displacement, flow cytometry | inhibition of aptamer binding, % at 10 µM | 360 tested, under 10 active | AID 504782;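 active = inhibition of aptamer binding above 40%, about triple the noise seen with nonglowing compounds, on plates passing quality control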;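 note: negative values mostly come from compounds that fluoresce themselves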
# FAM quench CP2: aptamer fluorescence quenching in GRK2 counter-screen; shares compounds with GRK2 aptamer HTS; 360 tested, under 10 active; carboxyfluorescein RNA aptamer beads, flow cytometry quenching; stronger effect = lower value; fluorescence response vs DMSO, % at 10 µM;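 active = response vs DMSO under 50%, meaning signal dropped by over half, treated as fluorescence quencher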;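 note: labelled aptamer on streptavidin beads without GRK2 as a quench counter-screen; 100% = bead fluorescence of DMSO wells and lower means quenching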
# * = called active by the depositor; . = no result given.
SMILES,GRK2 aptamer HTS,Scp-1 inhibitor,DNMT1 inh,STEP inh,SUMO1 PPI mod,LMPTP inh,GRK2 inh confirm,FAM quench CP1,others
COC(=O)Cn1c(=NC(=O)c2cc(-c3cccs3)nc3ccccc23)sc2cc(S(N)(=O)=O)ccc21,2.0,3.8,-20.8,-3.5,-5.7,3.4,.,.,
CCOC(=O)c1ccc(S(=O)(=O)NNC(=O)COc2cccc(C)c2)cc1,0.0,-4.8,0.7,-0.7,-1.9,-2.0,.,.,
O=C(Nc1ccc(-c2n[nH]c(=S)o2)cc1)c1ccccc1Cl,2.0,0.8,0.5,0.6,15.1,-0.1,.,.,
Cc1nnc(SCC(=O)Nc2ccc(S(N)(=O)=O)cc2)n(N)c1=O,30.0,4.7,0.1,5.6,2.0,-3.1,-6.2,99.6,
Cc1nc(SCC(=O)NCc2ccco2)[nH]c(=O)c1C,8.0,22.8,21.0,2.9,7.5,-1.1,.,.,GRK2 confirm 2=-26.5;FAM quench CP2=103.0
Cc1cc(C(=O)OCC(=O)N2CC(=O)Nc3ccccc32)no1,0.0,-7.8,-0.8,-4.2,1.3,-2.5,.,.,
CC(C)Oc1ccc(NC(N)=O)cc1,89.0*,-5.5,2.3,2.4,5.0,-0.2,-2.2,101.7,
COc1ccc(NC(=O)c2ccccc2NC(=O)c2ccccc2)cc1,41.0*,-7.1,-0.8,-2.3,5.2,-1.4,.,.,GRK2 confirm 2=-22.3;FAM quench CP2=97.0
C/C(=N\Nc1nc2ccccc2[nH]1)c1ccc(N2CCOCC2)cc1,52.0*,0.6,-2.3,3.7,-10.5,6.0,-0.4,100.7,
NC(=O)C1CCN(CC(=O)Nc2cccnc2Cl)CC1,42.0*,-6.2,0.1,2.1,-0.9,-1.6,-3.9,134.7,
CN(C)S(=O)(=O)n1cnc(C(CCO)c2ncn(S(=O)(=O)N(C)C)c2CCCO)c1 (stereo not given),40.0,-8.2,3.0,-2.2,-0.9,-1.8,3.2,21.6*,
Nc1ccc2nc(-c3ccc(-c4nc5ccc(N)cc5[nH]4)cc3)[nH]c2c1,85.0*,-11.0,.,.,.,.,-23.9,101.4,
Cn1c(=O)c2nc(SCc3ccccc3)n(C)c2n(C)c1=O,.,-9.6,2.9,-2.1,2.0,-1.5,.,.,
Cc1noc(C)c1NC(=O)N(C)C[C@@H]1Oc2ccc(NS(=O)(=O)c3c(C)noc3C)cc2C(=O)N([C@H](C)CO)C[C@H]1C,0.0,14.5,11.5,2.8,1.6,-1.1,.,.,
CC[C@H](C)/C=C/C1=CC2=C(Cl)C(=O)[C@@]3(C)OC(=O)C(C(=O)[C@H](C)[C@@H](C)O)=C3C2=CO1,69.0*,-12.8,20.6,-4.2,-3.0,1.9,3.3,103.7,
CCn1cc(C(=O)NCC(OC)OC)c(=O)c2cc(S(=O)(=O)N3CCOCC3)ccc21,45.0*,-6.8,0.1,-2.9,0.8,-0.6,-0.1,97.9,
Cc1cc(C(F)(F)F)nc(SCC(=O)NC2CC3CCC2C3)n1 (stereo not given),53.0*,-0.6,-0.7,-2.0,-5.0,-2.2,-2.3,97.5,
CCOc1ccc2nc(-c3cc(NC(C)=O)ccc3O)sc2c1,0.0,-0.9,13.3,2.8,-1.1,3.4,.,.,
CCCCNC(=O)COC(=O)c1c2c(nc3ccccc13)/C(=C/c1cccs1)CC2,0.0,5.5,-23.5,5.3,-8.9,4.2,.,.,
CCCc1cc(=O)[nH]c(SCC(=O)NCCN2C(=O)CSC2=O)n1,5.0,-3.9,4.6,-0.7,0.9,-0.8,.,.,
COc1ccc(Cl)cc1N(CC(=O)NCc1ccccn1)S(=O)(=O)c1ccc(C)cc1,.,.,-4.2,-2.5,-0.8,2.2,.,.,
CCOC(=O)c1ccc(NC(=S)Nc2ccc(Br)cc2N)cc1,0.0,-8.1,-2.7,-1.4,-0.6,-1.1,.,.,
COc1ccc(NC(=O)c2ccccc2NC(=O)CSc2ccc(Cl)cc2)cc1,47.0*,-2.2,8.0,-5.8,-2.3,-3.0,0.4,105.7,

# Compound activity deposited in PubChem by several laboratories.
